According to ChEMBL document CHEMBL1131190, “Synthesis of 7-benzylamino-6-chloro-2-piperazino-4-pyrrolidinopteridine and novel derivatives free of positional isomers. Potent inhibitors of cAMP-specific phosphodiesterase and of malignant tumor cell growth” (J Med Chem, 1998):

Assays:
[1] = Growth inhibition of LXFL529L cells by sulforhodamine B assay, incubation time 3 days and IC50 was calculated survival of treated cells over control cells X 100[T/C%]; assay type: functional; conditions: Homo sapiens, LXFL 529L, 72 h
Summary of the method: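 LXFL529L cells grown in RPMI 1640 with extra glutamine (300 mg/L), 1% penicillin/streptomycin and 10% newborn calf serum at 37 °C, 5% CO₂, mycoplasma-free. Seeded, grown 24 h, then exposed continuously to drug for 3 d. Sulforhodamine B read-out expressed as % T/C of controls. IC50 from mean ± SEM of two separate assays, each in quadruplicate.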

Phosphodiesterase 4 = Phosphodiesterase 4 (Homo sapiens, UniProt P27815+Q08499+Q07343+Q08493); assay: Inhibition of cAMP hydrolysis by inhibiting phosphodiesterases (PDE4), isolated from tumor tissue of human large cell lung tumor xenograft LXFL-529, grown in nude mice.; assay type: protein assay

Row | Compound | IC50 (Phosphodiesterase 4) [µM] | IC50 [1] [µM]
1 | CN(C)c1nc(N2CCNCC2)nc2nc(NCc3ccccc3)c(Cl)nc12 | 0.3 | 5.9
2 | CN(C)c1nc2c(N3CCCC3)nc(Cl)nc2nc1NCc1ccccc1 | 0.65 | > 20
3 | Clc1nc2c(N3CCCC3)nc(N3CCNCC3)nc2nc1N1CCCC1 | 0.059 | 3.1
4 | CN1CCN(c2nc(N3CCCC3)c3nc(Cl)c(NCc4ccccc4)nc3n2)CC1 | 3.1 | 6.5
5 | Clc1nc2c(NCc3ccccc3)nc(N3CCNCC3)nc2nc1N1CCCC1 | 0.083 | 4
6 | Clc1nc2c(N3CCCC3)nc(N3CCOCC3)nc2nc1NCc1ccccc1 | 2.5 | > 20
7 | CC(=O)N1CCN(c2nc(N3CCCC3)c3nc(Cl)c(NCc4ccccc4)nc3n2)CC1 | 5.9 | 13

Continued, in another order:

Row | IC50 (Phosphodiesterase 4) [µM] | Compound | IC50 [1] [µM]
8 | 0.36 | c1ccc(CNc2cnc3c(N4CCCC4)nc(N4CCNCC4)nc3n2)cc1 | 7.3
9 | 0.016 | Clc1nc2c(N3CCCC3)nc(N3CCNCC3)nc2nc1NCc1ccccc1 | 2.3
10 | 1.2 | CN(C)c1nc2nc(N3CCNCC3)nc(N(C)C)c2nc1Cl | > 20
11 | 0.046 | CN(C)c1nc2nc(N3CCNCC3)nc(N3CCCC3)c2nc1Cl | 5.8
12 | 2.8 | OCCNc1nc(N2CCCC2)c2nc(Cl)c(NCc3ccccc3)nc2n1 | 15.2
13 | 1.8 | CN(C)c1nc(N2CCCC2)c2nc(Cl)c(NCc3ccccc3)nc2n1 | 11.8
14 | 3.7 | NCCNc1nc(N2CCCC2)c2nc(Cl)c(NCc3ccccc3)nc2n1 | 3.2
15 | 4.2 | O=C1CN(c2nc(N3CCCC3)c3nc(Cl)c(NCc4ccccc4)nc3n2)CCN1 | 9.5
